Laboratory results from ChEMBL document CHEMBL3763145, “Niizalactams A-C, Multicyclic Macrolactams Isolated from Combined Culture of Streptomyces with Mycolic Acid-Containing Bacterium” (J Nat Prod, 2015).
Active and inactive are the calls of the source.

What was measured:
Candida albicans = assay: Antimicrobial activity against Candida albicans at 1.25 to 10 ug/disc after 1 to 2 days by disc diffusion method; format: functional, organism-based
Method in brief: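 Candida albicans precultured in LB broth; 1 mL broth seeded directly into 20 mL agar of 4.0% glucose, 1.0% peptone, pH 5.7. 6 mm paper disks at 10, 5, 2.5, 1.25 μg/disk; plates held at 37 °C for 1 to 2 days and scored for inhibition rings.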

Bacillus subtilis = assay: Antimicrobial activity against Bacillus subtilis at 1.25 to 10 ug/disc after 1 to 2 days by disc diffusion method; format: functional, organism-based
Method in brief: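 Bacillus subtilis precultured in LB broth; 1 mL broth added directly to 20 mL LB agar. Paper disks (6 mm) loaded at 10, 5, 2.5 and 1.25 μg/disk placed on plates; incubation at 37 °C for 1 to 2 days; read-out was presence of inhibition rings around disks.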

Saccharomyces cerevisiae = assay: Antimicrobial activity against Saccharomyces cerevisiae at 1.25 to 10 ug/disc after 1 to 2 days by disc diffusion method; format: functional, organism-based
Method in brief: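 Saccharomyces cerevisiae precultured in LB broth; 1 mL added to 20 mL agar (5.0% glucose, 0.5% peptone, 0.2% yeast extract, 0.4% K2HPO4, 0.2% KH2PO4, 0.02% MgSO4·7H2O, pH 5.6). Disks (6 mm) at 10, 5, 2.5, 1.25 μg/disk; 37 °C, 1 to 2 days; inhibition rings checked.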

P388 = assay: Cytotoxicity against mouse P388 cells assessed as reduction in cell viability at 0.78 to 100 uM after 4 days by MTT assay; format: functional, cell-based
Method in brief: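 P388 cells kept in RPMI 1640 with 10% FBS and penicillin/streptomycin, 37 °C, 5% CO2. Compounds added from DMSO or methanol solutions to 1 × 10^5 cells/mL suspension at final 100 to 0.78 μM (twofold series); 4 days exposure. MTT (1 mg/mL) added 4 h, pellet dissolved in DMSO, absorbance read at 570 nm.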

Measured: Activity

CC1=C\[C@H]2[C@@H]3[C@@H](O)[C@H](O)[C@H](O)C(=O)[C@@H]3C=C[C@@H]2/C(C)=C/C=C/C=C/[C@@H](C)CNC(=O)CC(=O)\C=C\1
inactive: all assays above

CC1=C\C=C\[C@H]2[C@H](O)[C@@H](C)CN2C(=O)CC(=O)/C=C/C(C)=C/C=C/[C@@H](O)[C@H](O)[C@H](O)C(=O)/C=C\C=C\1
inactive: all assays above

CC1=C\C=C\[C@H]2[C@H](O)[C@@H](C)CN2C(=O)CC(=O)/C=C/C(C)=C/C=C/C[C@H](O)[C@H](O)C(=O)/C=C\C=C\1
inactive: all assays above
